Activity calls are given as the source filed them. No cut-off for these calls is given here.
What was measured:
[1] = target: Induced myeloid leukemia cell differentiation protein Mcl-1 (Homo sapiens, UniProt Q07820); assay: Inhibition of FAM-Bim peptide binding to MCl1 (unknown origin) measured after 30 mins by fluorescence polarization assay
[2] = target: T1, Apoptosis regulator Bcl-2 (Homo sapiens, UniProt P10415); assay: Inhibition of FAM-Bim peptide binding to human full-length N-terminal His6-tagged Bcl2 (2 to 206 residues) expressed in Escherichia coli S12 extract measured after 30 mins by fluorescence polarization assay
[3] = Inhibition of FAM-Bim peptide binding to human full-length N-terminal His6-tagged Bcl2 R106A/R109A mutant expressed in Escherichia coli S12 extract measured after 30 mins by fluorescence polarization assay
Bcl-2-like protein 1 [4] = target: T2, Bcl-2-like protein 1 (Homo sapiens, UniProt Q07817); assay: Inhibition of FAM-Bim peptide binding to Bcl-xl (unknown origin) measured after 30 mins by fluorescence polarization assay
[5] = target: T1, Apoptosis regulator Bcl-2; assay: Induction of BCl-2 dephosphorylation in human OCI-AML-3 cells assessed as increase in Bax expression at 5 to 10 uM measured after 24 hrs by coimmunoprecipitation method; assay type: cell-based; details: dose microM 5-10, time 24.0 hrs
Outline: (§1)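 Cells treated for 24 h, then lysed in 1% CHAPS buffer. 500 μg total protein precleared with protein A-Sepharose, incubated overnight with 5 μg specific antibody, captured on protein A-Sepharose or G-agarose, then immunoblotted. Bax/Bcl-2 complex, pBcl-2 (Ser70) and total Bcl-2 read out; n = 3 independent samples.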

HL-60 = assay: Induction of apoptosis in human HL-60 cells measured after 48 hrs by FITC-Annexin V/PS staining based; assay type: functional, cell-based; details: HL-60, 48 h
MCF7 = assay: Induction of apoptosis in human MCF7 cells measured after 48 hrs by FITC-Annexin V/PS staining based; assay type: functional, cell-based; details: MCF7, 48 h
KG-1 = assay: Induction of apoptosis in human KG-1 cells measured after 48 hrs by FITC-Annexin V/PS staining based; assay type: functional, cell-based; details: KG-1, 48 h
Bcl-2-like protein 1 [6] = target: T2, Bcl-2-like protein 1; assay: Effect on Bcl-xl phosphorylation in human HL-60 cells at 1 to 30 uM by Western blot analysis; details: dose microM 1-30
[7] = target: T1, Apoptosis regulator Bcl-2; assay: Induction of BCl-2 dephosphorylation in human HL-60 cells assessed as increase in Bax expression at 5 to 15 uM measured after 24 hrs by coimmunoprecipitation method; assay type: cell-based; details: filed as modulator, dose microM 5-15, time 24.0 hrs; outline: as §1
[8] = target: T1, Apoptosis regulator Bcl-2; assay: Induction of BCl-2 dephosphorylation in human OCI-AML-3 cells at 5 to 10 uM measured after 24 hrs by coimmunoprecipitation method; assay type: cell-based; details: dose microM 5-10, time 24.0 hrs; outline: as §1
OCI-AML-3 = assay: Induction of apoptosis in human OCI-AML-3 cells measured after 48 hrs by FITC-Annexin V/PS staining based; assay type: functional, cell-based; details: OCI-AML-3, 48 h
[9] = target: T1, Apoptosis regulator Bcl-2; assay: Induction of BCl-2 dephosphorylation in human HL-60 cells at 5 to 15 uM measured after 24 hrs by coimmunoprecipitation method; assay type: cell-based; details: filed as modulator, dose microM 5-15, time 24.0 hrs; outline: as §1
[10] = target: T1, Apoptosis regulator Bcl-2; assay: Binding affinity to human full-length N-terminal His6-tagged Bcl2 (2 to 206 residues) expressed in Escherichia coli S12 extract after 30 mins using FAM-labelled compound by fluorescence polarization assay
[11] = Binding affinity to human full-length N-terminal His6-tagged Bcl2 R106A/R109A mutant expressed in Escherichia coli S12 extract after 30 mins using FAM-labelled compound by fluorescence polarization assay
[12] = target: T1, Apoptosis regulator Bcl-2; assay: Binding affinity to human full-length N-terminal His6-tagged prephosphorylated Bcl2 (2 to 206 residues) expressed in Escherichia coli S12 extract after 30 mins using FAM-labelled compound by fluorescence polarization assay
[13] = Binding affinity to human full-length N-terminal His6-tagged prephosphorylated Bcl2 R106A/R109A mutant expressed in Escherichia coli S12 extract after 30 mins using FAM-labelled compound by fluorescence polarization assay
[14] = Binding affinity to human full-length N-terminal His6-tagged Bcl2 R106A/R109A mutant expressed in Escherichia coli S12 extract by isothermal titration calorimetry
[15] = Binding affinity to human full-length N-terminal His6-tagged prephosphorylated Bcl2 R106A/R109A mutant expressed in Escherichia coli S12 extract by isothermal titration calorimetry
[16] = target: T1, Apoptosis regulator Bcl-2; assay: Effect on Bcl2 phosphorylation in human HL-60 cells by Western blot analysis
[17] = Resistance ratio of EC50 for induction of apoptosis in human HL-60 cells to EC50 for Induction of apoptosis in human KG-1 cells; assay type: functional
[18] = target: T1, Apoptosis regulator Bcl-2; assay: Induction of BCl-2 dephosphorylation in human HL-60 cells at 5 to 10 uM measured after 24 hrs by coimmunoprecipitation method; assay type: cell-based; details: dose microM 5-10, time 24.0 hrs; outline: as §1
[19] = Resistance ratio of EC50 for induction of apoptosis in human OCI-AML-3 cells to EC50 for Induction of apoptosis in human MCF7 cells; assay type: functional
[20] = Resistance ratio of EC50 for induction of apoptosis in human OCI-AML-3 cells to EC50 for Induction of apoptosis in human KG-1 cells; assay type: functional
[21] = Resistance ratio of EC50 for induction of apoptosis in human HL-60 cells to EC50 for Induction of apoptosis in human MCF7 cells; assay type: functional
[22] = target: T1, Apoptosis regulator Bcl-2; assay: Induction of BCl-2 dephosphorylation in human HL-60 cells assessed as increase in Bax expression at 5 to 10 uM measured after 24 hrs by coimmunoprecipitation method; assay type: cell-based; details: dose microM 5-10, time 24.0 hrs; outline: as §1
[23] = target: T1, Apoptosis regulator Bcl-2; assay: Induction of BCl-2 dephosphorylation in human HL-60 cells assessed as increase in Bax expression at 1 to 5 uM measured after 24 hrs by coimmunoprecipitation method; assay type: cell-based; details: dose microM 1-5, time 24.0 hrs; outline: as §1
[24] = target: T1, Apoptosis regulator Bcl-2; assay: Induction of BCl-2 dephosphorylation in human OCI-AML-3 cells at 1 to 5 uM measured after 24 hrs by coimmunoprecipitation method; assay type: cell-based; details: dose microM 1-5, time 24.0 hrs; outline: as §1
[25] = target: T1, Apoptosis regulator Bcl-2; assay: Induction of BCl-2 dephosphorylation in human HL-60 cells at 1 to 5 uM measured after 24 hrs by coimmunoprecipitation method; assay type: cell-based; details: dose microM 1-5, time 24.0 hrs; outline: as §1
[26] = target: T1, Apoptosis regulator Bcl-2; assay: Induction of BCl-2 dephosphorylation in human OCI-AML-3 cells assessed as increase in Bax expression at 1 to 5 uM measured after 24 hrs by coimmunoprecipitation method; assay type: cell-based; details: dose microM 1-5, time 24.0 hrs; outline: as §1

Chain of Induced myeloid leukemia cell differentiation protein Mcl-1 (Q07820 whole entry, the tested form may be a part): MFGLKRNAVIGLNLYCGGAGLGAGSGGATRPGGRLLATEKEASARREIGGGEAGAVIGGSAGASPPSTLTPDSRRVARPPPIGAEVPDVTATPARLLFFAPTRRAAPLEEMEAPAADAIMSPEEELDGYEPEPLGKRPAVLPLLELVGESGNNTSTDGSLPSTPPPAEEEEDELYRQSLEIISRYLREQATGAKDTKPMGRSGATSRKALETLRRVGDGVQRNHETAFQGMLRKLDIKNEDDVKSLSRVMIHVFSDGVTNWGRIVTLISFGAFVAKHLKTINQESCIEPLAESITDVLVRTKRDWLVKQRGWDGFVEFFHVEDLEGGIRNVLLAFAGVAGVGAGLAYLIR
T2 sequence (Q07817 whole entry): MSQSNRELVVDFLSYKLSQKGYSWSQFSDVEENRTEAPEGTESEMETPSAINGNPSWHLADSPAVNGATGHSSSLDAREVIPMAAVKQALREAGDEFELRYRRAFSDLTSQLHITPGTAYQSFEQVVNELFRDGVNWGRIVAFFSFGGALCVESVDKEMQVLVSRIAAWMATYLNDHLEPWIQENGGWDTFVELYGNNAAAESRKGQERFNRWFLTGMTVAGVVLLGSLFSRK
T1 sequence (P10415 whole entry, the tested form may be a part): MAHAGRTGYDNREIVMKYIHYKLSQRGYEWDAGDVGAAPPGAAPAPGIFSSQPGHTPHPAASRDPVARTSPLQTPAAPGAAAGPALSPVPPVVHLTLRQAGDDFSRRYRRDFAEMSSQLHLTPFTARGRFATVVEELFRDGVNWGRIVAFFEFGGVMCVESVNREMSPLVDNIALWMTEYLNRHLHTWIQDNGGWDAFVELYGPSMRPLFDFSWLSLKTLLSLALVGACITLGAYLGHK

| SMILES | Ki [1] | Ki [2] | Ki (Bcl-2-like protein 1 [4]) | EC50 (HL-60) | EC50 (MCF7) | EC50 (KG-1) | EC50 (OCI-AML-3) | Ki [3] | also measured |
| --- | --- | --- | --- | --- | --- | --- | --- | --- | --- |
| N#CC1=C(C#N)c2ccc(Sc3ccc(Br)cc3)c3cccc(c23)C1=O | 0.49 µM | 0.85 µM | 0.75 µM | – | – | – | – | 1.67 µM | – |
| CC[C@H](C)[C@H](NC(=O)[C@H](CCCNC(=N)N)NC(=O)[C@H](CCCNC(=N)N)NC(=O)[C@H](CC(C)C)NC(=O)[C@H](CS)NC(=O)[C@H](CCC(=O)O)NC(=O)[C@H](CO)NC(=O)[C@H](CC(C)C)NC(=O)[C@H](CCCCN)NC(=O)[C@H](CCCCN)NC(=O)[C@@H](NC(=O)[C@H](CO)NC(=O)[C@H](C)NC(=O)[C@H](CC(=O)O)NC(=O)[C@H](CCC(N)=O)NC(=O)[C@@H]1CCCN1C(=O)[C@@H]1CCCN1C(=O)[C@@H](N)CCC(N)=O)[C@@H](C)O)C(=O)NCC(=O)N[C@@H](CC(=O)O)C(=O)N[C@@H](CCC(=O)O)C(=O)N[C@@H](CC(C)C)C(=O)N[C@@H](CC(=O)O)C(=O)N[C@@H](CO)C(=O)N[C@@H](CC(N)=O)C(=O)N[C@@H](CCSC)C(=O)N[C@@H](CCC(=O)O)C(=O)N[C@@H](CC(C)C)C(=O)N[C@@H](CCC(N)=O)C(=O)N[C@@H](CCCNC(=N)N)C(=O)N[C@@H](CCSC)C(=O)N[C@H](C(=O)N[C@@H](C)C(=O)N[C@@H](CC(=O)O)C(=O)N[C@H](C(=O)N[C@@H](CC(=O)O)C(=O)O)C(C)C)[C@@H](C)CC | – | – | – | – | – | – | – | – | Kd [10]: 0.0196 µM; Kd [11]: 0.0155 µM; Kd [12]: 0.0021 µM; Kd [13]: 0.0162 µM |
| N#CC1=C(NCCC(=O)O)c2ccc(Sc3ccc(Br)cc3)c3cccc(c23)C1=O | – | 1.27 µM | – | – | – | – | – | 1.44 µM | – |
| N#CC1=C(NCc2ccc(C(=O)O)cc2)c2ccc(Sc3ccc(Br)cc3)c3cccc(c23)C1=O | – | 0.78 µM | – | – | – | – | – | 0.94 µM | – |
| CC1(C)CCC(c2ccc(Cl)cc2)=C(CN2CCN(c3ccc(C(=O)NS(=O)(=O)c4ccc(N[C@H](CCN5CCOCC5)CSc5ccccc5)c(S(=O)(=O)C(F)(F)F)c4)cc3)CC2)C1 [NAVITOCLAX] | – | – | – | – | – | – | – | – | Kd [14]: 0.0278 µM; Kd [15]: 0.0306 µM |
| CCCCNC1=C(C#N)C(=O)c2cccc3c(Sc4ccc(Br)cc4)ccc1c23 | 0.35 µM | 0.21 µM | 0.55 µM | 16.9 µM | 3.1 µM | 2.7 µM | 15.4 µM | 0.15 µM | Activity [16]: inactive; Ratio EC50 [17]: 5; Activity [5]: inactive; Activity [18]: inactive; Ratio EC50 [19]: 5; Activity [8]: inactive; Ratio EC50 [20]: 5; Ratio EC50 [21]: 5; Activity [22]: inactive |

Second part, led by results:

| Ki [1] | Ki [2] | Ki (Bcl-2-like protein 1 [4]) | EC50 (HL-60) | EC50 (MCF7) | EC50 (KG-1) | EC50 (OCI-AML-3) | SMILES | Ki [3] | also measured |
| --- | --- | --- | --- | --- | --- | --- | --- | --- | --- |
| 0.32 µM | 0.16 µM | 0.81 µM | 3.8 µM | 5.5 µM | 4.9 µM | 4 µM | N#CC1=C(NCCC(=O)NCc2ccc(C(=O)O)cc2)c2ccc(Sc3ccc(Br)cc3)c3cccc(c23)C1=O | 1.65 µM | Activity ([5]; filed as modulator): Active; Activity (Bcl-2-like protein 1 [6]): inactive; Activity [7]: Active; Activity ([8]; filed as modulator): Active; Activity [9]: Active |
| – | 1.35 µM | – | – | – | – | – | N#CC1=C(NCCC(=O)NCc2ccccc2C(=O)O)c2ccc(Sc3ccc(Br)cc3)c3cccc(c23)C1=O | 1.75 µM | – |
| – | 0.81 µM | – | – | – | – | – | N#CC1=C(NCCC(=O)NCCOCCO)c2ccc(Sc3ccc(Br)cc3)c3cccc(c23)C1=O | 0.77 µM | – |
| – | 1.02 µM | – | – | – | – | – | N#CC1=C(NCCC(=O)NCc2cccc(C(=O)O)c2)c2ccc(Sc3ccc(Br)cc3)c3cccc(c23)C1=O | 1.67 µM | – |
| – | 4.32 µM | – | – | – | – | – | CN(C)c1ccc(CNC(=O)CCNC2=C(C#N)C(=O)c3cccc4c(Sc5ccc(Br)cc5)ccc2c34)cc1 | 0.84 µM | – |
| – | – | – | 8.1 µM | 1.35 µM | 0.85 µM | 6.8 µM | CC1(C)CCC(CN2CCN(c3ccc(C(=O)NS(=O)(=O)c4ccc(NCC5CCOCC5)c([N+](=O)[O-])c4)c(Oc4cnc5[nH]ccc5c4)c3)CC2)=C(c2ccc(Cl)cc2)C1 [VENETOCLAX] | – | Kd [14]: 0.0045 µM; Activity [23]: inactive; Activity [24]: inactive; Kd [15]: 0.0055 µM; Activity [25]: inactive; Activity [26]: inactive |
| 0.56 µM | 1.05 µM | 1.11 µM | 21.7 µM | 18.5 µM | 16.8 µM | 22.3 µM | N#CC1=C(NCCC(=O)NCc2ccccc2)c2ccc(Sc3ccc(Br)cc3)c3cccc(c23)C1=O | 1.88 µM | Activity [5]: inactive; Activity [18]: inactive; Activity [8]: inactive; Activity [22]: inactive |

Source: ChEMBL document CHEMBL4699647, “Targeting the Allosteric Pathway That Interconnects the Core-Functional Scaffold and the Distal Phosphorylation Sites for Specific Dephosphorylation of Bcl-2” (J Med Chem, 2020)
